Assay [1] concerns the target Neuronal acetylcholine receptor subunit alpha-7 (Rattus norvegicus, UniProt Q05941). The experiment in a line: Displacement of [3H]methyllycaconitine from Sprague-Dawley rat brain alpha7 nAChR after 120 mins by liquid scintillation counting analysis. It is filed as tissue-based. An outline of the steps:
(§1)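 Radioligand competition binding gave Ki values, reported as mean ± SEM from 2–10 independent experiments.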

Assay [2] deals with T1, Nicotinic acetylcholine receptor alpha1/beta1/epsilon/delta (Mus musculus) (UniProt P04756+P09690+P02716+P20782). The experiment in a line: Agonist activity at mouse muscle alpha1beta1epsilondelta nAChR expressed in Xenopus oocytes at 10 uM incubated for 8 secs followed by compound washout measured after 241 secs by two-electrode voltage clamp technique. It is filed as cell-based.

Assay [3] has as its target T2, Neuronal acetylcholine receptor; alpha4/beta2 (Homo sapiens) (UniProt P17787+P43681). Nature of the assay: Partial agonist activity at human alpha4beta2 nAChR expressed in Xenopus oocytes at 10 uM incubated for 8 secs followed by compound washout measured after 241 secs by two-electrode voltage clamp technique. It is filed as cell-based.
Assay [4] in a line: Displacement of [3H]epibatidine from calf adrenal alpha3beta4 nAChR after 90 mins by liquid scintillation counting analysis. Further details: species or system Bos taurus.
In assay [5] the target is Neuronal acetylcholine receptor; alpha4/beta2 (Rattus norvegicus, UniProt P09483+P12390). The experiment in a line: Displacement of [3H]epibatidine from Sprague-Dawley rat brain alpha4beta2 nAChR after 90 mins by liquid scintillation counting analysis. An outline of the steps: as §1
In assay [6] the target is T1, Nicotinic acetylcholine receptor alpha1/beta1/epsilon/delta (Mus musculus). The experiment in a line: Antagonist activity at mouse muscle alpha1beta1epsilondelta nAChR expressed in Xenopus oocytes assessed as inhibition of acetylcholine-induced effect at 1 uM incubated for 8 secs followed by compound washout measured after 241 secs by two-electrode voltage clamp technique. It is filed as cell-based.

The target in assay [7] is T3, Neuronal acetylcholine receptor; alpha3/beta4 (Homo sapiens) (UniProt P30926+P32297). The experiment in a line: Antagonist activity at human alpha3beta4 nAChR expressed in Xenopus oocytes at 1 uM incubated for 8 secs followed by compound washout measured after 241 secs by two-electrode voltage clamp technique. In kind it is cell-based.
Assay [8] concerns the target T3, Neuronal acetylcholine receptor; alpha3/beta4 (Homo sapiens). Nature of the assay: Agonist activity at human alpha3beta4 nAChR expressed in Xenopus oocytes at 10 uM incubated for 8 secs followed by compound washout measured after 241 secs by two-electrode voltage clamp technique. It is filed as cell-based.
The target in assay [9] is Neuronal acetylcholine receptor subunit alpha-7 (Homo sapiens) (UniProt P36544). The experiment in a line: Agonist activity at human alpha7 nAChR expressed in Xenopus oocytes at 1 uM incubated for 12 secs followed by compound washout measured after 181 secs by two-electrode voltage clamp technique. In kind it is cell-based.
Assay [10] has as its target T2, Neuronal acetylcholine receptor; alpha4/beta2 (Homo sapiens). Nature of the assay: Partial agonist activity at human alpha4beta2 nAChR expressed in Xenopus oocytes at 1 uM incubated for 8 secs followed by compound washout measured after 241 secs by two-electrode voltage clamp technique. It is filed as cell-based.
Assay [11] can be described thus: Displacement of [3H]epibatidine from Torpedo californica electroplax (alpha1)2beta1gammadelta nAChR after 90 mins by liquid scintillation counting analysis. Further details: species or system Tetronarce californica.
Assay [12] has as its target Neuronal acetylcholine receptor subunit alpha-7 (Homo sapiens) (UniProt P36544). The experiment in a line: Antagonist activity at human alpha7 nAChR expressed in Xenopus oocytes assessed as inhibition of acetylcholine-induced effect at 1 uM incubated for 12 secs followed by compound washout measured after 181 secs by two-electrode voltage clamp technique. It is filed as cell-based.

In assay [13] the target is T1, Nicotinic acetylcholine receptor alpha1/beta1/epsilon/delta (Mus musculus). Nature of the assay: Agonist activity at mouse muscle alpha1beta1epsilondelta nAChR expressed in Xenopus oocytes at 1 uM incubated for 8 secs followed by compound washout measured after 241 secs by two-electrode voltage clamp technique. It is filed as cell-based.
In assay [14] the target is T3, Neuronal acetylcholine receptor; alpha3/beta4 (Homo sapiens). Nature of the assay: Agonist activity at human alpha3beta4 nAChR expressed in Xenopus oocytes at 1 uM incubated for 8 secs followed by compound washout measured after 241 secs by two-electrode voltage clamp technique. In kind it is cell-based.
The target of assay [15] is T2, Neuronal acetylcholine receptor; alpha4/beta2 (Homo sapiens). Nature of the assay: Antagonist activity at human alpha4beta2 nAChR expressed in Xenopus oocytes assessed as inhibition of acetylcholine-induced effect at 1 uM incubated for 8 secs followed by compound washout measured after 241 secs by two-electrode voltage clamp technique. It is filed as cell-based.

pKi: −log10 of the molar value. The source made the active and inactive calls. No cut-off for these calls is given here. Where only a bound is given, the exact number is not on record here.

Neuronal acetylcholine receptor; alpha4/beta2, sequence (P09483 whole entry): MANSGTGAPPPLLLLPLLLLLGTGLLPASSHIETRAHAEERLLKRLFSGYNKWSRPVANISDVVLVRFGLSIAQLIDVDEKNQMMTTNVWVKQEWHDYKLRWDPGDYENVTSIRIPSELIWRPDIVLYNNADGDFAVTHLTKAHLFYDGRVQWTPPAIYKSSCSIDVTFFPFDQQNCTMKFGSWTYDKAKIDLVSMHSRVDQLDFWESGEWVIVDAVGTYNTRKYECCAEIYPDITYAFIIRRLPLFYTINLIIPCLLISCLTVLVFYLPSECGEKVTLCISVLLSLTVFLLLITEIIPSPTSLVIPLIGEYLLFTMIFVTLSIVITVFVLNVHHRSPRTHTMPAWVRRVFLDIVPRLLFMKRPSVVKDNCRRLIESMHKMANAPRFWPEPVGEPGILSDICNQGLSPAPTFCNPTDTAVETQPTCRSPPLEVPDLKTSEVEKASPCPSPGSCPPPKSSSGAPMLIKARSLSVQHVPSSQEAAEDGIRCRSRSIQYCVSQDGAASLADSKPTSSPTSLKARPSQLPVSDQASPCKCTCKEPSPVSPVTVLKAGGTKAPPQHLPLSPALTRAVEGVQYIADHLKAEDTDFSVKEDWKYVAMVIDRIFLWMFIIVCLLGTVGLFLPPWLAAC
Neuronal acetylcholine receptor; alpha4/beta2, sequence (P12390 whole entry): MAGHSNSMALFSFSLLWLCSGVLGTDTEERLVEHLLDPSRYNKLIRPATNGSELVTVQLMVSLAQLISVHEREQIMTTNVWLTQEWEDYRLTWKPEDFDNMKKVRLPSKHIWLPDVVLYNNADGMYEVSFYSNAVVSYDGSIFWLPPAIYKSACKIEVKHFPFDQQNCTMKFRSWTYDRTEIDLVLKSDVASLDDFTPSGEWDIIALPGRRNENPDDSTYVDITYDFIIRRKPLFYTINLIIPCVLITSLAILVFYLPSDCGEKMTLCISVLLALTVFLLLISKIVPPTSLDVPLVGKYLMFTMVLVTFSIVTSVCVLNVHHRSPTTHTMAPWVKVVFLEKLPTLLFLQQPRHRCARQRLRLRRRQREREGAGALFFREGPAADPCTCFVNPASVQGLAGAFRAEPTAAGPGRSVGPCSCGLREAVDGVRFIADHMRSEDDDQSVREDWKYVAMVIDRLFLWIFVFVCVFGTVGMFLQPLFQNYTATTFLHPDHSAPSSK
Neuronal acetylcholine receptor subunit alpha-7, sequence (Q05941 whole entry): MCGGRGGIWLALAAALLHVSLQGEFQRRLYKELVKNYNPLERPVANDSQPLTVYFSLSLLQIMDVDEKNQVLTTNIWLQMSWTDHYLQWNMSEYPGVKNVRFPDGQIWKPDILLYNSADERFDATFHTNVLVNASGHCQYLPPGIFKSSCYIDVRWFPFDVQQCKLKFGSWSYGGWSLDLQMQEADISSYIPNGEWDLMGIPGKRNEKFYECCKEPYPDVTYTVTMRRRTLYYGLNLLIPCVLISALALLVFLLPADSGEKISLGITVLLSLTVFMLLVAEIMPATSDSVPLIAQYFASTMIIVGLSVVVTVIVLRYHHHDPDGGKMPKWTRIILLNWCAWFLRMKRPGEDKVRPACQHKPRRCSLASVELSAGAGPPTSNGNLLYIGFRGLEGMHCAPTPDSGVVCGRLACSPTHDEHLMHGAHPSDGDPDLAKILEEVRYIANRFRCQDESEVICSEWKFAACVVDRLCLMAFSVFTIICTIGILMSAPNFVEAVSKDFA
Neuronal acetylcholine receptor subunit alpha-7 (Homo sapiens), sequence (P36544 whole entry): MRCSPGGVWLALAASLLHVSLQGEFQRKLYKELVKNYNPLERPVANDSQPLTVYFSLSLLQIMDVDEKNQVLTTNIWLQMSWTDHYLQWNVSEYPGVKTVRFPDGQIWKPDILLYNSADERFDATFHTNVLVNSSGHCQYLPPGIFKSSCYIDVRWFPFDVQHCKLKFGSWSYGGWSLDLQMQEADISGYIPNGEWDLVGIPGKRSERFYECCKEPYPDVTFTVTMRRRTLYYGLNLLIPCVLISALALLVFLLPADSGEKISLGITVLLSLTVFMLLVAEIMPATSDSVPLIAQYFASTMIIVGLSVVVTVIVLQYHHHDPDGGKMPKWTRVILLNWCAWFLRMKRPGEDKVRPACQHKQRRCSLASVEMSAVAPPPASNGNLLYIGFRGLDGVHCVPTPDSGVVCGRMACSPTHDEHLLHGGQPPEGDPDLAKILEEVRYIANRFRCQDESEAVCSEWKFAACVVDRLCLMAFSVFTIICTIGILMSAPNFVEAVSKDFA

Consider `O=C(/C=C/c1cccnc1)N1C[C@@H]2CNC[C@@H](C2)C1`, for which the negative-log Ki (pKi) in [1] was < 6.00; in [4], < 6.00; in assay [5] it was 7.49; in [11], < 5.30. The outcome in assay [2], in [7], in [8], in assay [9], in [13] and in assay [14] was inactive. The result in assay [3] and in [10] was Active. Also, the inhibition result in [6] and in assay [12] was “inactive” each time.
With `O=C(/C=C/c1ccccc1)N1C[C@@H]2CNC[C@@H](C2)C1`, the negative logarithm of the Ki (pKi) is < 5.30 in assay [1], < 5.30 in assay [4], 7.26 in assay [5] and < 5.00 in assay [11]. For the same molecule, the result in assay [2], in assay [7], in [8], in assay [9], in [13] and in assay [14] was inactive. The outcome in assay [3] and in assay [10] was Active. Further, the inhibition result in assay [6] and in assay [12] was “inactive” throughout.
Consider `O=C(Cc1ccncc1)N1C[C@@H]2CNC[C@@H](C2)C1`, for which the negative-log Ki (pKi) in [1] was < 6.00; in [4], < 6.00; in assay [5] it was 7.84; in assay [11] it was < 5.30. The result in assay [2], in [7], in [8], in [9], in assay [13] and in assay [14] was inactive. Also, the outcome in assay [3] and in assay [10] was Active. The inhibition result in [6] and in assay [12] was “inactive” each time.
For `O=C(Cc1cccnc1)N1C[C@@H]2CNC[C@@H](C2)C1`, the pKi in assay [1] was < 6.00; in assay [4] it was < 6.00; in [5], 7.95; in [11], < 5.30. Besides, the outcome in assay [2], in assay [7], in assay [8], in assay [9], in [13] and in assay [14] was inactive. The result in assay [3] and in assay [10] was Active. Further, the inhibition entry in assay [6] and in assay [12] was “inactive” throughout.
In the case of `O=C(CCc1ccccc1)N1C[C@@H]2CNC[C@@H](C2)C1`, the values for the pKi in [1], in [4] and in [5] were < 5.00, 6.40 and 7.28, respectively. The outcome in [2], in assay [7], in [8], in [9], in assay [13] and in assay [14] was inactive. The outcome in assay [3] and in assay [10] was Active. In addition, the inhibition entry in [6] and in assay [12] was “inactive” throughout.
With `COc1ccc(C#CC(=O)N2C[C@@H]3CNC[C@@H](C3)C2)cc1Cl`, in assay [15], the “antagonist activity (active/inactive)” value was “Active”. Further, the negative-log Ki (pKi) is < 6.00 in [1], < 6.00 in assay [4], 9.00 in assay [5] and < 5.30 in assay [11]. In addition, the result in [2], in [7] and in assay [8] was inactive. For the same molecule, the outcome in [3] was Active. The inhibition result in assay [6] and in assay [12] was “inactive” throughout.
Regarding `O=C(C#Cc1ccc2c(c1)OCO2)N1C[C@@H]2CNC[C@@H](C2)C1`, in assay [15], the “antagonist activity (active/inactive)” value is “Active”. Moreover, the pKi in assay [1] is < 6.00; in assay [4], < 6.00; in assay [5], 8.51; in assay [11], < 5.30. Besides, the result in assay [2], in [7] and in assay [8] was inactive. Moreover, the outcome in [3] was Active. Besides, the inhibition entry in assay [6] and in assay [12] was “inactive” in each case.
Take `O=C(Cc1ccccc1)N1C[C@@H]2CNC[C@@H](C2)C1`: the pKi in assay [1] is < 5.00; in assay [5] it was 7.24. For the same molecule, the result in [2], in assay [7], in assay [8], in [9], in assay [13] and in assay [14] was inactive. In addition, the outcome in assay [3] and in [10] was Active. Moreover, the inhibition result in assay [6] and in [12] was “inactive” throughout.
With `COc1ccc(C#CC(=O)N2C[C@@H]3CNC[C@@H](C3)C2)cc1OC`, the “antagonist activity (active/inactive)” value in [15] was “Active”. In addition, the pKi in assay [1] was < 6.00; in [4], < 6.00; in [5], 8.68; in assay [11], < 5.30. Besides, the outcome in assay [2], in [7] and in assay [8] was inactive. The outcome in assay [3] was Active. For the same molecule, the inhibition result in assay [6] was “Active”. In addition, the inhibition entry in assay [12] is “inactive”.
For `O=C(/C=C/c1ccncc1)N1C[C@@H]2CNC[C@@H](C2)C1`, the negative logarithm of the Ki (pKi) in assay [1] was < 5.00; in [4] it was < 6.00; in assay [5], 8.99; in assay [11], < 5.30. Moreover, the result in assay [2], in [7], in [8], in assay [9], in [13] and in assay [14] was inactive. Also, the result in assay [3] and in assay [10] was Active. In addition, the inhibition entry in assay [6] and in assay [12] was “inactive” each time.
In the case of `O=C(Cc1ccc2c(c1)OCO2)N1C[C@@H]2CNC[C@@H](C2)C1`, the pKi in assay [1] is < 6.00; in [4], < 6.00; in assay [5], 7.88; in assay [11], < 5.30. The outcome in assay [2], in assay [7], in assay [8], in assay [9], in assay [13] and in assay [14] was inactive. In addition, the result in assay [3] and in assay [10] was Active. In addition, the inhibition entry in assay [6] and in assay [12] was “inactive” each time.
Turning to `O=C(/C=C/c1ccc2c(c1)OCO2)N1C[C@@H]2CNC[C@@H](C2)C1`, the pKi in assay [1] was < 6.00; in assay [4], < 6.00; in assay [5], 7.43; in assay [11], < 5.30. Moreover, the result in [2], in assay [7], in assay [8], in assay [9], in assay [13] and in assay [14] was inactive. The result in assay [3] and in [10] was Active. In addition, the inhibition entry in [6] and in assay [12] was “inactive” each time.
